For 167 variants, yeast fitness results are on record in the RNAGym collection of RNA variant scans (doi:10.1126/science.aae0568).

To fix the notation:
B1: tRNA (parent)
chain: GUUCCGUUGGCGUAAUGGUAACGCGUCUCCCUCCUAAGGAGAAGACUGCGGGUUCGAGUCCCGUACGGAACG

Fewer inactive variants are shown than the library holds.

Variants of B1 are the subject of the data set. The data set can be described thus: yeast fitness relative to wild type (ratio to wild type); higher = fitter; tRNA-Arg(CCU), competitive growth, 37 C, YPD. A digest of the protocol:
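Amplicons of the tRNA-Arg(CCU) gene were sequenced, 100-nucleotide paired-end, from the start population and from each end population of a pooled yeast competition. The competition, in six parallel replicates, lasted 24 hours in YPD at 37°C. Fitness relative to wild type was calculated from changes in genotype frequencies. Genotypes had to have ≥ 100 starting reads, and estimates < 0.5 were set to 0.5.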
As to U2G C4G C31A A37C A57G G67C A69U, the yeast fitness was no more than 0.5.
On to U2G C30A C46G, for which the yeast fitness worked out at 0.666.
Consider U2G C30U, for which the yeast fitness was found to be 0.843.
The figure for U2G C30A is 0.709; for U2G A37C G51A it is no more than 0.5; for U2G A40C it is 0.698.
The figure for U2G A40G is 0.803; for U2G A40U it is 0.813.
For U2G C24U G67C the value was 0.681.
With U2G C24U, the yeast fitness is 0.786.
For U2G C31U G48C C62A, the yeast fitness was no more than 0.5.
For U2G A42C U47A the value was 0.573.
On to U2G A57C C62A A65C, for which the yeast fitness is no more than 0.5.
The figure for U2G A40U C55U is no more than 0.5; for U2G C29G C31A G67A it is no more than 0.5; for U2G C4A U8C U16C C61G it is no more than 0.5.
Consider U2G C31U U47G, for which the yeast fitness is no more than 0.5.
For U2G C4U G6C C49G the value was no more than 0.5; for U2G C31U G48C, 0.6; for U2G C24A C33U A40G G51C A57U, no more than 0.5.
For U2G C24G C49A the value was no more than 0.5.
For U2G C22U C62U, the yeast fitness was 0.616.
For U2G C5A G12A C55G the value was no more than 0.5; for U2G C5G C11G G56C C61G, no more than 0.5.
Consider U2G C31U G50A C61G C66U A69U, for which the yeast fitness is no more than 0.5.
Turning to U2G A69G, the yeast fitness is 0.975.
For U2G A69U, the yeast fitness stood at 0.743.
As to U2G A69C, the yeast fitness was found to be 0.93.
For U2G C11G A20U C22U C34U C49A G52A the value was no more than 0.5.
For U2G C4U A40C, the yeast fitness was found to be 0.627.
Regarding U2G C4U C60A, the yeast fitness is no more than 0.5.
On to U2G C22U C24G G63A A69C, for which the yeast fitness is no more than 0.5.
The figure for U2G C11A C24A U26A G44C A70G is no more than 0.5; for U2G C27G C66U G67C A70G it is no more than 0.5; for U2G A42G it is 0.866.
For U2G C31A A69C the value was 0.557; for U2G C11A A14C C34A, no more than 0.5; for U2G C4G C31A A37C, no more than 0.5.
For U2G C22U C24G the value was 0.596; for U2G C27U A40G G48A, 0.576; for U2G C4A C22U U28G A42U U64C, no more than 0.5.
Turning to U2G A45U C49U C61G, the yeast fitness is no more than 0.5.
Regarding U2G C4U U8C, the yeast fitness amounted to 0.732.
Regarding U2G C22G C27G C30A U32G C55G, the yeast fitness was no more than 0.5.
Regarding U2G A42U A70U, the yeast fitness is 0.539.
Turning to U2G C22A A36G G52A C66A A69U, the yeast fitness was no more than 0.5.
As to U2G C22U A40U, the yeast fitness is no more than 0.5.
Regarding U2G C11G A20G C24U U26C C31G, the yeast fitness was no more than 0.5.
The figure for U2G A21G U47C A69C is no more than 0.5.
For U2G A21G C61G the value was no more than 0.5.
As to U2G C24G C29G C31A, the yeast fitness was no more than 0.5.
The figure for U2G A36U C62G G63A is no more than 0.5; for U2G C27U G68U it is 0.589.
Turning to U2G C22U C24G C66U A70G, the yeast fitness was no more than 0.5.
As to U2G A36G A40U A43U, the yeast fitness is no more than 0.5.
The figure for U2G A36G A40U A43U C66A is no more than 0.5.
U2G A42G C55U: the yeast fitness is no more than 0.5.
For U2G C4U the value was 0.971.
Consider U2G A36G, for which the yeast fitness is 0.953.
For U2G C4U G6C C22G G25C U32A G52A U59C C61A C62U the value was no more than 0.5; for U2G C22G U26C C27G C30A U32G C55G, no more than 0.5; for U2G C27U C46U G63A, 0.811.
For U2G C27G A65U, the yeast fitness was no more than 0.5.
The figure for U2G C27U A37C G52A G67A is no more than 0.5.
For U2G C5A C55G the value was 0.561; for U2G A42U U64C, no more than 0.5.
The figure for U2G A42U U64G is no more than 0.5; for U2G C22U A57U it is no more than 0.5; for U2G C4G A21C A69C it is no more than 0.5.
Regarding U2G A65G, the yeast fitness is 1.11.
In the case of U2G A65U, the yeast fitness was found to be 0.687.
For U2G C31G the value was 1.02; for U2G C31U, 1.03; for U2G C31A, 0.788.
For U2G C31G A57U the value was no more than 0.5; for U2G A21G U32C U59G C66U A70C, no more than 0.5.
The figure for U2G C11U C55G is no more than 0.5; for U2G C30A A36G G39C A57G it is 0.709.
With U2G C4U A36U, the yeast fitness came to 0.587.
For U2G A45U C66U G67A the value was no more than 0.5.
Take U2G C11U A45C U53G A69U: the yeast fitness came to 0.544.
For U2G C4U U7G C11G A15C G18A U28C C55U the value was no more than 0.5; for U2G C5A A43U, 0.68.
Regarding U2G C27U C55U, the yeast fitness was no more than 0.5.
For U2G C27G C33U C49U the value was no more than 0.5; for U2G C11G C62U, 0.609; for U2G A69C A70G, 0.57.
For U2G A45C C61U the value was 0.615.
For U2G C4U C22U C27U A37C the value was no more than 0.5.
U2G C24U A45C G48A G67A: the yeast fitness is no more than 0.5.
For U2G C11U A15U U47A the value was 0.578; for U2G A36G A40U A43U G56C A57U, no more than 0.5.
For U2G A37C C61U G67A the value was no more than 0.5; for U2G A40U C49A G58C G63C, no more than 0.5; for U2G C22U C24G A37U, no more than 0.5.
The figure for U2G C11G C30G is 0.614.
Regarding U2G C27U C46G, the yeast fitness came to 0.564.
For U2G C5A A70C the value was no more than 0.5.
For U2G C24G C29G C31G A69C the value was no more than 0.5; for U2G C22G G41C G68A, 0.573.
For U2G A70C the value was 0.836; for U2G A37C C49U A70C, no more than 0.5; for U2G C4U U7G C11G A15C G18A C55U, 0.75.
Consider U2G C4G A21C, for which the yeast fitness turned out to be 0.725.
Consider U2G C22G U28A C31G C55A G68C, for which the yeast fitness was no more than 0.5.
For U2G C11U C27G G52C the value was no more than 0.5; for U2G A36U G58A, no more than 0.5; for U2G C4A A37U C62G, no more than 0.5.
Regarding U2G A40U C46G, the yeast fitness was no more than 0.5.
For U2G A36U G68C the value was 0.605; for U2G A37C C49G C62A, no more than 0.5; for U2G C29U C55U, 0.527.
For U2G A21U the value was 0.729; for U2G C4A C22U U28G A42U, no more than 0.5; for U2G C31U A37C, 0.56.
For U2G C5G A21C A43U G50A G52U A69C the value was no more than 0.5.
For U2G A36U G67A G68C, the yeast fitness is no more than 0.5.
The figure for U2G C4U C61A C62U A65U is 0.521; for U2G C11G G12A A20U C31G G68C it is no more than 0.5; for U2G C30G G39C it is 0.551.
For U2G C11U A45C U53G A65G the value was no more than 0.5.
As to U2G C27G G52C, the yeast fitness is no more than 0.5.
With U2G A40C G41C A42U, the yeast fitness was no more than 0.5.
For U2G A21U G67C the value was no more than 0.5.
For the variant U2G C22U C24G A69U, the yeast fitness was determined as 0.501.
For U2G C4A A43U the value was 0.717; for U2G A57C, 0.533.
For U2G C5A U19A C30G A43C A69C, the yeast fitness stood at 0.537.
Regarding U2G A45G A65C, the yeast fitness is no more than 0.5.
For U2G C4U G6C C31G the value was no more than 0.5.
In the case of U2G C29U C49G C55G G63C, the yeast fitness is no more than 0.5.
Take U2G C27G C33U G56A: the yeast fitness was no more than 0.5.
As for U2G C4U A65G, the yeast fitness was 0.729.
For U2G C24G C31U G67C the value was no more than 0.5.
The figure for U2G C5A G23A U28C U59C C60G is no more than 0.5; for U2G C5A U19A C30G C55U G68C it is no more than 0.5; for U2G C24G A36G A42C C61U C62G it is no more than 0.5.
For U2G C5U C31G the value was 0.583; for U2G C30A U35G, 0.66.
With U2G C11G G12A A20U C30G C49G U53G, the yeast fitness is no more than 0.5.
The figure for U2G C31U A70U is 0.772; for U2G A37C it is 0.585; for U2G C30U A40C G63C U64C it is no more than 0.5.
For U2G C31G C33G A40U G52A C60G C62U the value was 0.515; for U2G C4U C55U, 0.679; for U2G C11U, 0.824.
Regarding U2G C27U G41A A42U C46G, the yeast fitness was no more than 0.5.
The figure for U2G A42C U47A G63C is 0.55.
For U2G A40C G68C the value was 0.54; for U2G A45U C60U, 0.549.
For U2G C27G C66U, the yeast fitness was no more than 0.5.
U2G C5A U19A: the yeast fitness was determined as 0.552.
Take U2G C22U C24G G51C C60U G67A: the yeast fitness was no more than 0.5.
For U2G C31G A42G A57U the value was no more than 0.5.
Take U2G C31G U35A A45U: the yeast fitness is no more than 0.5.
In the case of U2G A40U C55U A69U, the yeast fitness was no more than 0.5.
As to U2G A43U U47C, the yeast fitness was 0.731.
Consider U2G C4U A42G, for which the yeast fitness came to 0.755.
Turning to U2G C5A A36U, the yeast fitness is no more than 0.5.
The figure for U2G C24U C55G A70U is no more than 0.5.
Turning to U2G C27U A36G, the yeast fitness amounted to 0.552.
In the case of U2G C29G G50C A57U, the yeast fitness is no more than 0.5.
The figure for U2G C4U U13A G41A A45C C49A U54G C55G is no more than 0.5; for U2G C5A C55G A65C it is no more than 0.5.
The figure for U2G C5A U19A C30G A43C is no more than 0.5; for U2G A45C G48A it is 0.622; for U2G C4A U16C C61G G68C it is no more than 0.5.
